High-throughput results (PubChem)
Compounds with a hit are over-represented: about 1.6% of the library has one in this group of screens.
MT1-MMP act inh = blocks activation of human MT1-MMP; P50281; HT1080 RFP-PRO-GFP cells, GFP/RFP ratio fluorescence, overnight; percent of plate control window, DMSO zero; GFP/RFP ratio change, % at 20 µM; 0.061% of 360,000 active; AID 651647;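 active = GFP/RFP ratio change of at least 30% with cell ATP level not reduced by more than half and red fluorescence within 50% of control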
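Compound: 20 µM single dose, 1% DMSO / System: HT1080 RFP-PRO-GFP cells / Controls: DMSO and RFP-L50D-GFP cell wells / Read-out basis: GFP/RFP fluorescence ratio / Schedule: overnight compound exposure at 37 °C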
p-CIP stab down = lowers stability of the mouse p/CIP coactivator protein; Q05BA5; F442A p/CIP-EGFP cells, EGFP fluorescence, 16 h; decrease of EGFP signal, % at 10 µM; 0.01% of 290,000 active;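 active = EGFP signal decrease of at least 30% at 10 µM or well 3 SD below plate mean, unless failing retest; inactive = the rest, including hits failing retest or dose response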
Target sequence (Q05BA5 1-1403): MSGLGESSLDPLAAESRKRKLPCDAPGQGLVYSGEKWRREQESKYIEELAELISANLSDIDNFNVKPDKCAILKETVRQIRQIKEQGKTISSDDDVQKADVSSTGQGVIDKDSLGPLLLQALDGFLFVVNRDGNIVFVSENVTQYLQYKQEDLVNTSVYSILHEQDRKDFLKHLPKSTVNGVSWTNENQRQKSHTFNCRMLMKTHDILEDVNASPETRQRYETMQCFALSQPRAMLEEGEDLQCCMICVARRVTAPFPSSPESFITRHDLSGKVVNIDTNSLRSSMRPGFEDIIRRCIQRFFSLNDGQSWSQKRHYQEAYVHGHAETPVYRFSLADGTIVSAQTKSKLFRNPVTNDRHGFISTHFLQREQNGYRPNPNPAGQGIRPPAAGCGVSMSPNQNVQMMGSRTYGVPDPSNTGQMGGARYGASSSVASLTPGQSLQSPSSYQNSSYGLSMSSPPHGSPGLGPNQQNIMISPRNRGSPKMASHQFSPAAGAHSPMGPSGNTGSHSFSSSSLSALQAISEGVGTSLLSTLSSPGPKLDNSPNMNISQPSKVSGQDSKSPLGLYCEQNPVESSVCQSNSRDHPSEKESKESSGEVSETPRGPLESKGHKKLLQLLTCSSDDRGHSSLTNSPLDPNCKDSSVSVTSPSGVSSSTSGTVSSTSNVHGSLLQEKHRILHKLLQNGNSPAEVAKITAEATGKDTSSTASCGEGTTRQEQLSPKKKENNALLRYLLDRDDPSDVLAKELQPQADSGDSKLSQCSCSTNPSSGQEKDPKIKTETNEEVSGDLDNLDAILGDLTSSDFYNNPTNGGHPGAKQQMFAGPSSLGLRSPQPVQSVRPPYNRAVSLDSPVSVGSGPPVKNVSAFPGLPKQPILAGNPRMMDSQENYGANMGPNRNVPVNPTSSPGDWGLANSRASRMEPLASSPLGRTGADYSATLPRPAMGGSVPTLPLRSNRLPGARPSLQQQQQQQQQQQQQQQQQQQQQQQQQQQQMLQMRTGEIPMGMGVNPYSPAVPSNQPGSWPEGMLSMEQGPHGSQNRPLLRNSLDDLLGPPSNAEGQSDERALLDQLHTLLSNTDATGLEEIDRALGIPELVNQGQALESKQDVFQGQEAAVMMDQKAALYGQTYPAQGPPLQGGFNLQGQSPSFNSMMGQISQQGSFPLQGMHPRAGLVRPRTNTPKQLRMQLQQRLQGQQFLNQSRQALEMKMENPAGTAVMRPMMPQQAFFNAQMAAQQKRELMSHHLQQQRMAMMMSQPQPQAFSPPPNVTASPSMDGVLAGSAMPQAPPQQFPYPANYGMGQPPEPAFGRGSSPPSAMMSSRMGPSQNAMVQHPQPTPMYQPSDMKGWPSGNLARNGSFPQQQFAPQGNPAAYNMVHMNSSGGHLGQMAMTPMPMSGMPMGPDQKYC
SKN-1 block = C. elegans SKN-1 inhibition. inhibition, % at 21.8 µM. C. elegans VP596 Pgst-4::GFP/RFP ratio, acrylamide-induced, 24 h. 0.49% of 360,000 active;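 active = interference check ratio from 0.5 to 1.5 plus GFP to RFP signal ratio inhibition reaching or exceeding a fixed threshold, cut at about 30% in these data, passing the limit was not always enough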
bovine MsrA act = bovine methionine sulfoxide reductase A activation. 0.3% of 360,000 active. purified bovine MsrA, absorbance read-out. activation, % at 10.6 µM; in the data active = activation above about 7.5%;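 also: 0% = vehicle and 100% = reference activator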
MsrA inhibitor = inhibits bovine methionine sulfoxide reductase A | purified bovine MsrA, absorbance read-out | inhibition, % at 15.5 µM | 0.75% of 360,000 active | AID 651718; in the data active = inhibition above about 4.5%;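 also: 0% = vehicle wells with enzyme and 100% = reference inhibitor wells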
MsrA act confirm = confirmation of bovine methionine sulfoxide reductase A activators. AID 602270. activation, % at 10.6 µM. shares compounds with bovine MsrA act. purified bovine MsrA, absorbance read-out. 12% of 1,000 active; in the data active = activation above about 4%;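 also: enzyme coupled to thioredoxin and thioredoxin reductase with NADPH; 0% = vehicle wells and 100% = reference activator wells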
MT1-MMP conf = blocks activation of human MT1-MMP in validation testing; HT1080 RFP-PRO-GFP cells, GFP and RFP fluorescence ratio, overnight; inhibition, % at 20 µM; 10% of 200 active; shares compounds with MT1-MMP act inh;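 active = inhibition of at least 50% in the primary cell screen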
* marks the source's active call; other numbers are inactive results; · = not tested or not shown.

SMILES	MT1-MMP act inh	p-CIP stab down	SKN-1 block	bovine MsrA act	MsrA inhibitor	others
CN(C)N=O	0.7	·	-2.6	-6.2	0.6
COc1ccc(-c2cc(-c3ccccc3)[n+](C)c(-c3ccccc3)c2)cc1	-20.7	-14.2	6.9	-4.2	4.8*
C=C1C(=O)[C@@]23C[C@H]4[C@@H]5[C@@]6(C)CCC[C@@]57[C@@H]2[C@@H](O)[C@@H]1C[C@H]3[C@H]7N4C6	-5.7	·	3.8	25.8*	0.1	MsrA act confirm=17.0*
CN[C@@H](C)[C@@H](O)c1ccccc1	-2.2	-7.1	-3.1	-0.1	0.9
C[N+]1=C(/C=C/Nc2ccccc2)C(C)(C)c2ccccc21	37.8*	-9.9	50.2	-8.9	2.9	MT1-MMP conf=26.3
CCC(C)N1C(=O)/C(=C\c2ccc(N3CCCCCC3)cc2)C(=O)NC1=S (stereo not given)	33.5*	-13.5	32.7	-10.5	2.0	MT1-MMP conf=3.1
O=C(NC1CCCCC1)N1Cc2cc(Br)ccc2-n2nncc2C1	·	·	·	·	-1.0
Cn1c(O)c(/C=N/NC(=O)c2ccncc2)c(=O)[nH]c1=S	10.2	0.1	41.8*	-2.5	-0.7
O=c1c2ccccc2[se]n1-c1ccccc1	-9.4	0.5	17.1	20.2*	-0.2
COc1ccc(-[n+]2c(-c3ccccc3)cc(-c3ccc(C)cc3)cc2-c2ccccc2)cc1	-1.8	-13.8	2.2	-1.8	2.6
Cc1nc2c(=O)n(C)c(=O)nc-2n(C)n1	-26.0	59.3	-16.1	18.3*	0.3	MsrA act confirm=13.2*
CCn1nc(-c2ccccc2)nc2c(=O)n(C)c(=O)nc1-2	3.0	0.7	4.8	37.0*	·
COc1ccc(OC(=O)N(C)C[C@H]2OCc3cnnn3CCCC(=O)N([C@@H](C)CO)C[C@@H]2C)cc1	·	·	·	·	0.3
O=C(NCCN1CCC2(CC1)C(=O)NCN2c1ccccc1)c1cccs1	·	·	·	·	-0.4
CN1C(=O)C(=Cc2ccc(Sc3ccccc3)o2)C(=O)N(C)C1=O	32.7*	-5.0	18.2	-0.4	-1.7	MT1-MMP conf=3.3
CCCCn1c(O)c(C(C)=NCCc2c[nH]c3ccccc23)c(=O)[nH]c1=O	6.9	1.2	-3.2	-1.5	0.3
CN1C(=O)/C(=C\c2ccc(N3CCCCC3)o2)C(=O)NC1=S	-208.1	-66.0	33.4*	-3.0	-0.3
O=C1C(=O)c2ccccc2-c2ccccc21	-21.9	-16.2	1.2	48.9*	0.5
CCCCCC1(C(C)C)C(=O)NC(=S)NC1=O	-15.7	·	-3.2	0.2	0.7
O=C(/C=C/c1c[nH]c2ccccc12)c1c(O)n(CCc2ccccc2)c(=O)[nH]c1=O	-128.8	-364.1	39.9*	-0.7	0.5
COc1ccc(-c2nc3ccccc3c(=O)n2-c2ccc(OC)cc2)cc1	-1.3	-6.4	17.9	-1.1	-1.3
C[n+]1c2ccccc2nc2ccc(NCCO)cc21	55.1*	-9.7	86.5	59.0*	-0.5	MsrA act confirm=50.9*;MT1-MMP conf=37.6
CCn1c(O)c(C=Nc2ccc(S(N)(=O)=O)cc2)c(=O)n(CC)c1=S	22.0	-4.7	4.0	-4.5	1.3
c1ccc2c(CCNC3CCCCC3)c[nH]c2c1	0.3	-2.8	1.1	-3.0	0.2
CC(C)(CN)CC(=O)O	2.8	-2.8	-9.8	-2.0	-1.4
SMILES	MT1-MMP act inh	p-CIP stab down	SKN-1 block	bovine MsrA act	MsrA inhibitor	others
CN1C(=O)C(=Cc2cn(CC(=O)N3CCCCC3)c3ccccc23)C(=O)N(C)C1=O	-2.6	9.8	40.9*	-0.7	·
C[C@]12CC[C@@H](O)C[C@@H]1CC[C@@H]1[C@@H]2CC[C@]2(C)C(=O)[C@H](O)C[C@@H]12	0.4	·	8.7	18.9*	·	MsrA act confirm=-1.2
Brc1ccc2c(c1)-n1nncc1CNC2	·	·	·	·	-0.5
CC(O)C1C=CC=CC(=O)OC2CC3OC4C5OC5(C)C(O)CC4(COC(=O)C(O)C(C)CCO1)C2(C)C31CO1 (stereo not given)	-44.3	·	15.5	-4.4	-0.8
CC(=O)c1ccc2c(c1)C1C(Cl)C(Sc3ccccc3[N+](=O)[O-])CC1C(c1ccccc1)N2 (stereo not given)	5.9	-12.2	-4.3	-11.4	0.5
O=C(O)c1cccc(NC(=O)N2C[C@H]3C[C@@H](C2)c2cccc(=O)n2C3)c1	2.7	-2.6	5.3	8.9*	-0.6	MsrA act confirm=-3.5
CC1=Nc2ccccc2/C1=C/c1c(O)[nH]c(=O)[nH]c1=O	-7.7	-1.8	36.1*	-1.0	-0.2
O=C(NCCN1CCC2(CC1)C(=O)NCN2c1ccccc1)c1ccc(Cl)cc1	·	·	·	·	-0.6
COC(=O)C1=C(c2ccc(OC(F)(F)F)cc2)C[C@@H]2CC[C@H]1N2C(=O)NCc1ccco1	·	·	·	·	0.3
c1ccc(-c2nc3ccccc3nc2-c2ccc(CN3CCC(n4nnc5ccccc54)CC3)cc2)cc1	·	·	·	·	1.7
O=[N+]([O-])c1ccc(Nc2ccccc2)cc1	1.6	-6.2	51.0*	-10.9	3.7
CNc1ccc2nc3ccccc3[n+](C)c2c1	67.3*	-10.8	91.1	91.7*	-0.6	MsrA act confirm=73.9*;MT1-MMP conf=49.2
CC(C)c1cccc(C(C)C)c1OCCn1ccnc1	-1.0	-5.9	34.2*	14.1*	0.4	MsrA act confirm=-1.9
COc1ccc2c(c1)NP(=S)(c1ccccc1)N2C (stereo not given)	5.0	·	54.3*	5.1	1.4
O=C(NN=Cc1ccc(N(CCCl)CCCl)cc1)c1cccc([N+](=O)[O-])c1	9.2	·	4.2	-3.9	1.0
O=P(OCCCl)(OCCCl)OCCCl	·	·	·	·	0.9
Cc1ccc(-n2c(O)c(/C=N/N3CCCCC3c3cccnc3)c(=O)[nH]c2=S)cc1 (stereo not given)	-9.5	-2.0	18.1	-14.6	4.5*
c1ccc2[nH]c(CCNC3CCCCC3)nc2c1	-3.0	-8.0	-5.6	7.8*	0.2	MsrA act confirm=-1.0
Cc1ccsc1/C=C1\C(=O)NC(=S)N(C)C1=O	9.2	2.7	40.1*	3.6	0.6
CC1([N+](=O)[O-])COP(=O)(NC2CC2)OC1 (stereo not given)	1.4	·	3.2	0.4	0.1
COc1cc2c(cc1OC)-c1c(OC)c(OC)cc3c1[C@H](C2)N(C)CC3	50.4*	-7.9	7.1	5.1	0.1	MT1-MMP conf=5.3
Cc1cc(N2CCNC[C@H]2C)ccc1N1CC[C@H](O)C1	·	·	·	·	-0.5
CCN1/C(=C/C=C/C2=[N+](CC)c3ccccc3C2(C)C)C(C)(C)c2ccccc21	15.3	·	66.9	-2.9	-1.4
CC(=O)C1=C(C)OC2=C(C(=O)CCC2)[C@@]12C(=O)N(C)c1ccccc12	·	·	·	·	-0.5
COC(=O)C1=C(c2ccccc2)C[C@@H]2CC[C@H]1N2C(=O)N1CCOCC1	-2.2	·	15.1	-2.2	-0.3
CCOC(=O)c1c(N)n(CCCOC(=O)c2ccco2)c2nc3ccccc3nc12	4.1	-21.6	35.0*	11.1*	0.8	MsrA act confirm=0.8
CC1=CC2OC3CC4OC(=O)C=CC=CC(C(C)O)OCC(O)C5(C)OC5C(=O)OCC2(CC1O)C4(C)C31CO1 (stereo not given)	-46.4	·	40.3*	-4.5	0.0
c1ccc(Cn2ccnc2)cc1	1.4	-1.2	-9.2	-2.3	-1.3
